{"source": "ChEMBL document CHEMBL3272325", "about": "“Structure-activity relationships of dimeric Catharanthus alkaloids. 1. Deacetylvinblastine amide (vindesine) sulfate” (J Med Chem, 1978)", "key": {"P388 [1]": {"test_system": "P388", "test": "Antitumor activity against mouse P388 cells allografted in mouse assessed as increase in life span at 0.10 mg/kg/day, ip administered from day 1 to day 9 relative to untreated control", "format": "functional", "details": "route intraperitoneal", "outline": "(§1)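 P388 ascites implanted ip in mice, 10 animals per group. Sulfate salts given ip either daily on days 1-9 or as a single dose on day 1. Median life span was calculated using all deaths and survivors. Percent increase in life span was taken over untreated controls. The highest nontoxic dose was noted.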"}, "B16 [2]": {"test_system": "B16", "test": "Antitumor activity against mouse B16 cells allografted in B6D2F1 mouse assessed as mean survival time at 0.648 mg/kg/day, ip administered on day 1, 5 and 9 (reference value: 20.0 days)", "format": "functional", "details": "route intraperitoneal", "outline": "(§2)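 Male B6D2F1 mice implanted ip on day 0 with 0.25 mL of a 20% (w/v) B16 melanoma brei. Alkaloid sulfate salts given ip on days 1, 5, 9 or on days 5, 9, 13, groups of 10, against 30 untreated controls. Read-outs: median survival time with range of individual deaths, and percent increase in life span, with survivors counted on day 56.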"}, "P388 [3]": {"test_system": "P388", "test": "Antitumor activity against mouse P388 cells allografted in mouse assessed as increase in life span at 13.5 mg/kg/day, ip after 1 day", "format": "functional", "details": "24 h, route intraperitoneal"}, "P388 [4]": {"test_system": "P388", "test": "Antitumor activity against mouse P388 cells allografted in mouse assessed as increase in life span at 4 mg/kg/day, ip after 1 day", "format": "functional", "details": "24 h, route intraperitoneal", "outline": "as §1"}, "P388 [5]": {"test_system": "P388", "test": "Antitumor activity against mouse P388 cells allografted in mouse assessed as increase in life span at 2.7 mg/kg/day, ip after 1 day", "format": "functional", "details": "24 h, route intraperitoneal", "outline": "as §1"}, "P388 [6]": {"test_system": "P388", "test": "Antitumor activity against mouse P388 cells allografted in mouse assessed as increase in life span at 1.8 mg/kg/day, ip after 1 day", "format": "functional", "details": "24 h, route intraperitoneal", "outline": "as §1"}, "B16 [7]": {"test_system": "B16", "test": "Antitumor activity against mouse B16 cells allografted in B6D2F1 mouse assessed as mean survival time at 1.8 mg/kg/day, ip administered on day 1, 5 and 9 (reference value: 20.0 days)", "format": "functional", "details": "route intraperitoneal", "outline": "as §2"}, "[8]": {"test": "Toxicity in ip dosed mouse allografted with mouse p388 cells administered from day 1 to day 9", "format": "organism-based", "details": "in vivo, read-out: MNTD", "outline": "as §1"}, "[9]": {"test": "Toxicity in ip dosed mouse allografted with mouse p388 cells after 1 day", "format": "organism-based", "details": "in vivo, read-out: MNTD", "outline": "as §1"}, "B16 [10]": {"test_system": "B16", "test": "Antitumor activity against mouse B16 cells allografted in B6D2F1 mouse assessed as increase in life span at 1.08 mg/kg/day, ip administered on day 1, 5 and 9 measured for 56 days relative to untreated control", "format": "functional", "details": "route intraperitoneal", "outline": "as §2"}, "B16 [11]": {"test_system": "B16", "test": "Antitumor activity against mouse B16 cells allografted in B6D2F1 mouse assessed as increase in life span at 0.648 mg/kg/day, ip administered on day 1, 5 and 9 measured for 56 days relative to untreated control", "format": "functional", "details": "route intraperitoneal", "outline": "as §2"}, "B16 [12]": {"test_system": "B16", "test": "Antitumor activity against mouse B16 cells allografted in B6D2F1 mouse assessed as increase in life span at 0.389 mg/kg/day, ip administered on day 1, 5 and 9 measured for 56 days relative to untreated control", "format": "functional", "details": "route intraperitoneal", "outline": "as §2"}, "B16 [13]": {"test_system": "B16", "test": "Antitumor activity against mouse B16 cells allografted in B6D2F1 mouse assessed as mean survival time at 1.08 mg/kg/day, ip administered on day 5, 9 and 13 (reference value: 20.0 days)", "format": "functional", "details": "route intraperitoneal", "outline": "as §2"}, "B16 [14]": {"test_system": "B16", "test": "Antitumor activity against mouse B16 cells allografted in B6D2F1 mouse assessed as mean survival time at 0.648 mg/kg/day, ip administered on day 5, 9 and 13 (reference value: 20.0 days)", "format": "functional", "details": "route intraperitoneal", "outline": "as §2"}, "B16 [15]": {"test_system": "B16", "test": "Antitumor activity against mouse B16 cells allografted in B6D2F1 mouse assessed as increase in life span at 3 mg/kg/day, ip administered on day 5, 9 and 13 measured for 56 days relative to untreated control", "format": "functional", "details": "route intraperitoneal", "outline": "as §2"}, "B16 [16]": {"test_system": "B16", "test": "Antitumor activity against mouse B16 cells allografted in B6D2F1 mouse assessed as increase in life span at 1.8 mg/kg/day, ip administered on day 5, 9 and 13 measured for 56 days relative to untreated control", "format": "functional", "details": "route intraperitoneal", "outline": "as §2"}, "B16 [17]": {"test_system": "B16", "test": "Antitumor activity against mouse B16 cells allografted in B6D2F1 mouse assessed as increase in life span at 1.08 mg/kg/day, ip administered on day 5, 9 and 13 measured for 56 days relative to untreated control", "format": "functional", "details": "route intraperitoneal", "outline": "as §2"}, "[18]": {"test": "Antitumor activity against mouse Ridgeway osteogenic sarcoma cells allografted in mouse at 0.2 to 0.3 mg/kg/day, ip", "format": "functional", "details": "route intraperitoneal", "outline": "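Ridgeway osteogenic sarcoma and Gardner lymphosarcoma in mice, with sulfate salts given ip daily on days 1-9. Tumor growth inhibition versus controls scored in bands: +++ = 75-100%, ++ = 50-75%, ± = under 25%.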"}, "[19]": {"test": "Acute toxicity in ip dosed mouse", "format": "organism-based", "details": "in vivo"}, "[20]": {"test": "Antitumor activity against mouse P1534(J) cells allografted in mouse assessed as tumor growth inhibition at 0.2 mg/kg/day, ip administered from day 1 to day 9 relative to unreated control", "format": "functional", "details": "P1534J, route intraperitoneal, read-out: TGI", "outline": "(§3)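 P1534(J) leukemia implanted subcutaneously in mice. Sulfate salts given ip daily on days 1-9. Read-out was percent inhibition of tumor growth relative to untreated controls. The highest nontoxic dose was recorded.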"}, "[21]": {"test": "Toxicity in ip dosed mouse allografted with mouse P1534(J) cells administered from day 1 to day 9", "format": "organism-based", "details": "in vivo, read-out: MNTD", "outline": "as §3"}, "B16 [22]": {"test_system": "B16", "test": "Antitumor activity against mouse B16 cells allografted in C57Bl/6 mouse assessed as mean survival time at 0.9 mg/kg/day, ip administered on day 1, 5 and 9 (reference value: 24.6 days)", "format": "functional", "details": "route intraperitoneal"}, "B16 [23]": {"test_system": "B16", "test": "Antitumor activity against mouse B16 cells allografted in C57Bl/6 mouse assessed as increase in life span at 0.9 mg/kg/day, ip administered on day 1, 5 and 9 measured for 61 days relative to control", "format": "functional", "details": "route intraperitoneal", "outline": "(§4)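 C57BL/6 mice implanted ip with 0.5 mL of B16 melanoma brei. Alkaloid sulfate salts given ip on days 1, 5, 9 or on days 5, 9, 13. Percent increase in life span measured against controls; experiment ended at 61 days.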"}, "B16 [24]": {"test_system": "B16", "test": "Antitumor activity against mouse B16 cells allografted in C57Bl/6 mouse assessed as increase in life span at 0.9 mg/kg/day, ip administered on day 5, 9 and 13 measured for 61 days relative to control", "format": "functional", "details": "route intraperitoneal", "outline": "as §4"}, "Rhesus monkey [25]": {"test_system": "Rhesus monkey", "test": "Neurotoxicity in iv dosed monkey assessed as peripheral neuropathy", "format": "toxicity, organism-based, Macaca mulatta", "details": "in vivo"}, "Homo sapiens": {"test_system": "Homo sapiens", "test": "Neurotoxicity in human assessed as neutropenia at 3 to 4 mg/m'2, iv once weekly dosed through push technique", "format": "toxicity, organism-based", "details": "in vivo"}, "[26]": {"test_system": "Friend murine leukemia virus", "test": "Antimicrobial activity against Friend leukemia virus infected in mouse assessed as inhibition of spleen enlargement at 0.2 mg/kg/day, iv for 10 days relative to untreated control", "format": "functional", "details": "240 h", "outline": "(§5)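 DBA/2 mice bearing Friend leukemia virus were dosed iv for 10 days. Spleen enlargement was compared with untreated controls.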"}, "[27]": {"test_system": "Friend murine leukemia virus", "test": "Antimicrobial activity against Friend leukemia virus infected in mouse assessed as inhibition of spleen enlargement at 0.25 mg/kg/day, iv for 10 days relative to untreated control", "format": "functional", "details": "240 h", "outline": "as §5"}, "Rhesus monkey [28]": {"test_system": "Rhesus monkey", "test": "Neurotoxicity in iv dosed monkey assessed as peripheral neuropathy", "details": "in vivo"}, "B16 [29]": {"test_system": "B16", "test": "Antitumor activity against mouse B16 cells allografted in C57Bl/6 mouse assessed as mean survival time at 0.9 mg/kg/day, ip administered on day 5, 9 and 13 (reference value: 21.5 days)", "details": "route intraperitoneal"}}, "data": [{"compound": "CC[C@]1(O)C[C@@H]2CN(CCc3c([nH]c4ccccc34)[C@@](C(=O)OC)(c3cc4c(cc3OC)N(C)[C@H]3[C@@](O)(C(N)=O)[C@H](O)[C@]5(CC)C=CCN6CC[C@]43[C@@H]65)C2)C1.O=S(=O)(O)O", "note": "[VINDESINE SULFATE]", "values": [{"measurement": "ILS at 0.1 mg/kg/day", "setting": "P388 [1]", "result": 109, "unit": "%"}, {"measurement": "MST", "setting": "B16 [2]", "result": 35, "unit": "days"}, {"measurement": "ILS at 13.5 mg/kg/day", "setting": "P388 [3]", "result": 231, "unit": "%"}, {"measurement": "ILS at 4 mg/kg/day", "setting": "P388 [4]", "result": 77, "unit": "%"}, {"measurement": "ILS at 2.7 mg/kg/day", "setting": "P388 [5]", "result": 95, "unit": "%"}, {"measurement": "ILS at 1.8 mg/kg/day", "setting": "P388 [6]", "result": 54, "unit": "%"}, {"measurement": "MST", "setting": "B16 [7]", "result": 48.5, "unit": "days"}, {"measurement": "MTD", "setting": "[8]", "result": 0.9, "unit": "mg/kg/day"}, {"measurement": "MTD at 24 h", "setting": "[9]", "result": 13.5, "unit": "mg/kg/day"}, {"measurement": "ILS at 1.08 mg/kg/day", "setting": "B16 [10]", "result": 110, "unit": "%"}, {"measurement": "ILS at 0.648 mg/kg/day", "setting": "B16 [11]", "result": 75, "unit": "%"}, {"measurement": "ILS at 0.389 mg/kg/day", "setting": "B16 [12]", "result": 85, "unit": "%"}, {"measurement": "MST", "setting": "B16 [13]", "result": 31.5, "unit": "days"}, {"measurement": "MST", "setting": "B16 [14]", "result": 27, "unit": "days"}, {"measurement": "ILS at 3 mg/kg/day", "setting": "B16 [15]", "result": 48, "unit": "%"}, {"measurement": "ILS at 1.8 mg/kg/day", "setting": "B16 [16]", "result": 90, "unit": "%"}, {"measurement": "ILS at 1.08 mg/kg/day", "setting": "B16 [17]", "result": 58, "unit": "%"}, {"measurement": "TGI", "setting": "[18]", "result": 75, "unit": "%"}, {"measurement": "LD50", "setting": "[19]", "result": 6.3, "unit": "mg/kg"}, {"measurement": "inhibition in vivo at 0.2 mg/kg/day", "setting": "[20]", "result": 74, "unit": "%"}, {"measurement": "MTD", "setting": "[21]", "result": 0.25, "unit": "mg/kg/day"}, {"measurement": "MST", "setting": "B16 [22]", "result": 39.3, "unit": "days"}, {"measurement": "ILS at 0.9 mg/kg/day", "setting": "B16 [23]", "result": 60, "unit": "%"}, {"measurement": "ILS at 0.9 mg/kg/day", "setting": "B16 [24]", "result": 78, "unit": "%"}, {"measurement": "Activity", "setting": "Rhesus monkey [25]", "result": "Non-toxic"}, {"measurement": "Activity", "setting": "Homo sapiens", "result": "Toxic"}, {"measurement": "inhibition in vivo at 0.2 mg/kg/day", "setting": "[26]", "result": 80, "unit": "%"}, {"measurement": "inhibition in vivo at 0.25 mg/kg/day", "setting": "[27]", "result": 90, "unit": "%"}, {"measurement": "Activity", "setting": "Rhesus monkey [28]", "result": "Non-toxic"}, {"measurement": "MST", "setting": "B16 [29]", "result": 38.3, "unit": "days"}]}]}
